Data on 13 molecules can be found in publication PMC2292217 (The Journal of Experimental Medicine, 2008).

Series [1] deals with mice. The conditions noted are these: cited from earlier work.
In series [2] the test system is C57Bl6/J mice. Kind of series: Zymosan-induced peritonitis. Type of series: in vivo, mouse. The conditions noted are these: for Protection in vivo as judged by neutrophil and monocyte levels (in words): same dose and time as C15 (0.32 ng/kg i.p. 1 h before zymosan), 4 h. The gist of the method:
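C57BL6/J mice received test peptide i.p. (8 pg/mouse, ∼0.32 ng/kg, in 500 μl) or PBS, either 1 h before or 2 h after 10 μg zymosan A i.p. Peritoneal lavage with PBS-3 mM EDTA was done at 2–48 h. Cells were counted, Fc-blocked, stained for 7/4 and Ly-6G, and typed by FACS: neutrophils 7/4high Ly-6Ghigh, monocytes 7/4high Ly-6Glow. Six to eight mice per treatment.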

The test system of series [3] is peritoneal MΦs (PMΦs). Nature of the series: MΦ activation assay: LPS/IFN-γ–induced inflammatory cytokine expression. Type of series: cell-based, mouse (C57BL/6). The settings on record: for Antiinflammatory activity in the MΦ activation assay (in words): PMΦs, peptides 0.1 pM–100 nM, LPS/IFN-γ 15 h.
Series [4] deals with ChemR23−/− PMΦs. Nature of the series: MΦ chemotaxis assay with ChemR23 KO MΦs. The conditions noted are these: MΦs from ChemR23−/− mice, 4 h migration. Type of series: cell-based, mouse.
For series [5], the system named is ChemR23−/− PMΦs. Nature of the series: MΦ activation assay in MΦs from ChemR23−/− mice. Type of series: cell-based, mouse. The settings on record: 0.1–1 pM, 1 h pretreatment, LPS/IFN-γ 15 h; ELISA.
Series [6] deals with peritoneal MΦs (PMΦs). Kind of series: MΦ chemotaxis assay. Type of series: cell-based, mouse. The conditions noted are these: 25 ng/ml, positive control, 4 h; mean ± SEM, n = 4 independent experiments. The gist of the method: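 Bio-Gel-elicited peritoneal MΦs (4 × 10^5) from wild-type or ChemR23−/− mice were placed on 8-μm-pore membranes in RPMI/25 mM Hepes/0.1% BSA. They migrated 4 h toward test peptide, 25 ng/ml RANTES (positive control) or serum-free medium. For Gαi blockade, cells were pretreated 30 min with 200 ng/ml PTX. Migrated nuclei were formalin-fixed, DAPI-stained and imaged, with ≥3 replicate wells per treatment. Migration index = treatment threshold area ÷ serum-free area; n = 4 experiments.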

For series [7], the system named is MΦs. Nature of the series: Cell viability, MTS assay. The settings on record: MTS assay (Promega). Type of series: cell-based, mouse. Background: Tetrazolium dyes change colour on reduction, which living cells bring about.
Series [8] concerns Bio-Gel–elicited peritoneal cells from ChemR23 KO mice. Kind of series: Calcium flux in ChemR23 KO cells. Type of series: cell-based, mouse. The settings on record: Fura-PE3/AM. Background: Calcium assays in cells follow changes in intracellular calcium, usually with a dye or a luminescent sensor.
The test system of series [9] is wild-type Bio-Gel–elicited peritoneal cells. Nature of the series: Calcium flux in wild-type cells. Type of series: cell-based, mouse. The conditions noted are these: Fura-PE3/AM. The gist of the method: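 Cells from mice 4 d after Bio-Gel elicitation were suspended at 10^7 cells/ml in HBSS with CaCl2/MgCl, 0.5% BSA and 10 mM Hepes. They were loaded with 2 μM Fura-PE3/AM for 45 min at room temperature, then washed twice. 3 × 10^6 cells were added to prewarmed 37°C buffer in a cuvette. After at least 60 s, fluorescence was recorded at excitation 340/380 nm and emission 510 nm.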

The mark [10] stands for this setting: 0.32 ng/kg i.p. 1 h before zymosan, lavage fluid at 4 h.
[11] abbreviates: time course, 8 pg/mouse i.p. 1 h before zymosan, 4 h after zymosan, FACS.
Setting [12] is: classically activated PMΦs, quantitative RT-PCR normalized to HPRT.

With `CC[C@@H](O)/C=C/C=C\C[C@@H](O)/C=C/C=C/C=C\[C@@H](O)CCCC(=O)O` [RvE1, resolvin E1], in series [1] (300 ng/mouse i.p. (12 μg/kg)), the “Reduction of PMN numbers in peritoneal exudates” value is on record as “up to 25%”.
On to `C[C@@H]1C[C@H]2[C@@H]3CCC4=CC(=O)C=C[C@]4(C)[C@@]3(F)[C@@H](O)C[C@]2(C)[C@@]1(O)C(=O)CO` [dexamethasone], for which, in [1] (30 μg/mouse (1.2 mg/kg)), the “Suppression of monocyte and neutrophil influx” value was 50%.
Regarding AGEDPHGYALPGQAA [C15-M], the “Protection in vivo as judged by neutrophil and monocyte levels (in words)” value in [2] is “not protective”. Further, the “Antiinflammatory activity in the MΦ activation assay (in words)” value (from here on “Antiinflammatory activity”) in series [3] is “devoid of antiinflammatory activity”.
As to AGEDPHGYFLPGQFA [C15], the “Effect at 4 pg/mouse (in words)” value in [2] (4 pg/mouse (∼0.16 ng/kg) i.p., 4 h after zymosan) is listed as “significant antiinflammatory effects”. For the same molecule, in [2] (8 pg i.p. 2 h after zymosan, 4 h after zymosan), the “Decrease in monocyte recruitment, C15 post-zymosan” value is 42%. For the same molecule, the “Peritoneal monocyte levels, C15 post-zymosan” value in series [2] (8 pg i.p. 2 h after zymosan, lavage 4 h after zymosan, zymosan alone 0.69 × 10^6) is recorded as 0.42 × 10^6 cells. For the same molecule, the “Peritoneal neutrophil numbers, C15 post-zymosan” value in [2] (8 pg i.p. 2 h after zymosan, lavage 4 h after zymosan, zymosan alone 1.9 × 10^6) is 0.83 × 10^6 cells. Also, in series [2] (setting [10]), the “Reduction of peritoneal IL-1β expression” value is on record as 67%, the “Reduction of peritoneal IL-6 expression” value came to 67%, the “Reduction of peritoneal JE expression” value amounted to 59% and the “Reduction of peritoneal KC expression” value is recorded as 38%. The “Reduction of peritoneal TNF-α expression” value in series [2] (setting [10]) worked out at 51%. The “Rate of monocyte influx” value in series [2] (2–4 h after zymosan, 8 pg/mouse i.p. pretreatment, zymosan alone 0.51 × 10^6) is 0.18 × 10^6 cells/h. Further, the “Magnitude of peak neutrophilia relative to zymosan-challenged mice” value in series [2] (time course, 8 pg/mouse i.p. 1 h before zymosan) is ~50%. Also, the “Suppression of neutrophil infiltration, 2 h” value in series [2] (time course, 8 pg/mouse i.p. 1 h before zymosan, 2 h after zymosan, FACS) is 50%. For the same molecule, in [2] (setting [11]), the “Suppression of monocyte levels, 4 h” value turned out to be 63% and the “Suppression of neutrophil infiltration, 4 h” value stood at 66%. The “Suppression of monocyte levels, 8 h” value in series [2] (time course, 8 pg/mouse i.p. 1 h before zymosan, 8 h after zymosan, FACS) is given as 61%. In addition, the “Suppression of neutrophil infiltration, 24 h” value in series [2] (time course, 8 pg/mouse i.p. 1 h before zymosan, 24 h after zymosan, FACS) is 50%. The “Suppression of monocyte levels, 48 h” value in series [2] (time course, 8 pg/mouse i.p. 1 h before zymosan, 48 h after zymosan, FACS) is 64%. For the same molecule, the “Peak peritoneal neutrophil number” value in series [2] (time course, 8 pg/mouse i.p. 1 h before zymosan, zymosan alone 1.25 × 10^6) was 0.62 × 10^6 cells. Further, the “Chemotactic effect in ChemR23 KO MΦs (in words)” value (from here on “Chemotactic effect”) in series [4] is given as “completely ablated”. In addition, the “Suppression of proinflammatory mediator production by ChemR23 KO MΦs (in words)” value in series [5] was “unable to suppress”.
With ELSETQRRSLQVALEEFHK [N19], the “Antiinflammatory activity” value in series [3] is “devoid of antiinflammatory activity”.
Take FSRALRTK [C8]: the “Antiinflammatory activity” value in series [3] is recorded as “no detectable antiinflammatory activity”.
In the case of GLFHDQAGPPAGYEF [C15-S], in series [2], the “Protection in vivo as judged by neutrophil and monocyte levels (in words)” value is recorded as “not protective”. In addition, the “Antiinflammatory activity” value in series [3] was “devoid of antiinflammatory activity”.
Turning to KPECTIKPNGRRRKCLACIK [M20], the “Antiinflammatory activity” value in series [3] was “devoid of antiinflammatory activity”.
For the molecule PHGYFLPGQFA [C11], the “Antiinflammatory activity” value in series [3] is “devoid of antiinflammatory activity”.
RALRTK [C6]: in series [3], the “Antiinflammatory activity” value is given as “no detectable antiinflammatory activity”.
Consider fMLP [reference compound], for which the “Chemotactic effect” value in series [4] is on record as “unaffected”.

B1: RANTES: CC chemokine, positive control in chemotaxis (25 ng/ml; 3 nM) (protein, UniProt P13501 24-91, looked up)
C-C motif chemokine 5: SPYSSDTTPCCFAYIARPLPRAHIKEYFYTSGKCSNPAVVFVTRKNRQVCANPEKKWVREYINSLEMS
As to B1, in [4], the “Chemotactic effect” value was “unaffected”. This molecule also displayed a Migration index in series [6] of 6 ± 0.59.

B2: Chemerin: recombinant murine chemerin (R&D Systems), chemotactic protein that binds ChemR23 (protein, UniProt Q9DD06 21-156, looked up)
Retinoic acid receptor …: EPELSETQRRSLQVALEEFHKHPPVQLAFQEIGVDRAEEVLFSAGTFVRLEFKLQQTNCPKKDWKKPECTIKPNGRRRKCLACIKMDPKGKILGRIVHCPILKQGPQDPQELQCIKIAQAGEDPHGYFLPGQFAFS
For the molecule B2, the “Chemotactic effect” value in series [4] is “completely ablated”. Further, the “Effect on cell viability (in words)” value in series [7] is recorded as “not found to affect cell viability adversely”. Besides, in series [3] (setting [12]), the “Induction of IL-10 mRNA expression” value is listed as 10 fold and the “Induction of TGF-β mRNA expression” value is on record as “twofold”. Further, the “Calcium flux (in words)” value in [8] is on record as “failed to do so”. The “Calcium flux (in words)” value in series [9] is on record as “induce calcium flux”.
